Experimental data published in ChEMBL document CHEMBL4138070, “Synthesis and biological evaluation of (-)-kunstleramide and its derivatives” (Medchemcomm, 2017).

What was measured:
Assay type in all cases: functional, cell-based
[1] = tested on: A549; experiment: Antiproliferative activity in human A549 cells assessed as reduction in cell number incubated for 48 hrs by SRB assay; details: A549, 48 h
Summary of the method: (§1)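 Cell lines from ATCC, kept in DMEM with 10% FBS and 1% penicillin–streptomycin at 37 °C under 5% CO2. Seeded from 5×10^4 cells/ml suspension, grown 24 h, then treated with 1, 10, 50 and 100 μM for 48 h. Fixed with cold 10% TCA 1 h at 4 °C, stained with 0.057% SRB, dye dissolved in 10 mM Tris, read at 510 nm. IC50 is 50% cell-number decrease versus untreated control, from regression.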

[2] = tested on: HeLa; experiment: Antiproliferative activity in human HeLa cells assessed as reduction in cell number incubated for 48 hrs by SRB assay; summary of the method: as §1
[3] = tested on: MCF7; experiment: Antiproliferative activity in human MCF7 cells assessed as reduction in cell number incubated for 48 hrs by SRB assay; details: MCF7, 48 h; summary of the method: as §1
[4] = tested on: IMR-32; experiment: Antiproliferative activity in human IMR32 cells assessed as reduction in cell number incubated for 48 hrs by SRB assay; details: IMR-32, 48 h; summary of the method: as §1

IC50 [1] | IC50 [2] | IC50 [3] | Compound | IC50 [4]
24.4 µM | 14.1 µM | 26.2 µM | COc1ccc(C[C@@H](O)/C=C/C=C/C(=O)N2CCCC2)cc1OC | 12 µM
9.92 µM | 12.6 µM | 14.7 µM | COc1ccc(C[C@@H](O)/C=C/C=C/C(=O)N2CCN(c3ncccn3)CC2)cc1OC | 10.8 µM
19.2 µM | 10.7 µM | 15.3 µM | COc1ccc(C[C@@H](O)/C=C/C=C/C(=O)NCc2cc(OC)c(OC)c(OC)c2)cc1OC | 13.4 µM
16.4 µM | 14.1 µM | 39.5 µM | COc1ccc(C[C@@H](O)/C=C/C=C/C(=O)N2CCCCC2)cc1OC | 11 µM
8.13 µM | 23.6 µM | 23.6 µM | COc1ccc(C[C@@H](O)/C=C/C=C/C(=O)N2CCN(c3ccccn3)CC2)cc1OC | 11.1 µM
17.1 µM | 12.9 µM | 33.6 µM | COc1ccc(C[C@@H](O)/C=C/C=C/C(=O)NCc2ccccc2)cc1OC | 16.6 µM
15.7 µM | 11.7 µM | 11.5 µM | CCN1CCN(C(=O)/C=C/C=C/[C@H](O)Cc2ccc(OC)c(OC)c2)CC1 | 10.8 µM
7.58 µM | 8.25 µM | 12.3 µM | COc1ccc(C[C@@H](O)/C=C/C=C/C(=O)N2CCN(Cc3ccc4c(c3)OCO4)CC2)cc1OC | 8.23 µM
16.5 µM | 13.4 µM | 18.1 µM | COc1ccc(C[C@@H](O)/C=C/C=C/C(=O)NCc2ccc(Cl)cc2)cc1OC | 15.7 µM
18 µM | 20.6 µM | 20.2 µM | COc1ccc(C[C@@H](O)/C=C/C=C/C(=O)N2CCSCC2)cc1OC | 16.1 µM
22.2 µM | 16.5 µM | 17.1 µM | COc1ccc(C[C@@H](O)/C=C/C=C/C(=O)N2CCN(C)CC2)cc1OC | 18.9 µM
14.2 µM | 9.75 µM | 12 µM | COc1ccc(C[C@@H](O)/C=C/C=C/C(=O)N2CCN(c3ccccc3)CC2)cc1OC | 9.43 µM
16.8 µM | 9.45 µM | 26.6 µM | COc1ccc(CNC(=O)/C=C/C=C/[C@H](O)Cc2ccc(OC)c(OC)c2)cc1 | 17.4 µM
17.9 µM | 16.4 µM | 16.2 µM | COc1ccc(C[C@@H](O)/C=C/C=C/C(=O)N2CCOCC2)cc1OC | 20.4 µM
13.8 µM | 14.6 µM | 12.9 µM | CCNC(=O)/C=C/C=C/[C@H](O)Cc1ccc(OC)c(OC)c1 | 9.43 µM
10.6 µM | 10.5 µM | 12.5 µM | COc1ccc(C[C@@H](O)/C=C/C=C/C(=O)N2CCN(C(c3ccccc3)c3ccccc3)CC2)cc1OC | 11.9 µM
11.9 µM | 19.2 µM | 13 µM | O=C(/C=C/C=C/c1ccc2c(c1)OCO2)N1CCCCC1 [PIPERINE] | 10.2 µM

Compound | IC50 [1] | IC50 [2] | IC50 [3] | IC50 [4]
COc1ccc(/C=C\c2cc(OC)c(OC)c(OC)c2)cc1O [COMBRETASTATIN A4] | 6.45 µM | 5.36 µM | 4.63 µM | 5.72 µM
